Results from ChEMBL document CHEMBL1155433, “Benzimidazole Thumb Pocket I finger-loop inhibitors of HCV NS5B polymerase: improved drug-like properties through C-2 SAR in three sub-series” (Bioorg Med Chem Lett, 2010).
Converted amounts (≈) assume the structure as drawn.

System: not listed separately
Assay: Inhibition of calf thymus DNA-directed RNA polymerase 2 assessed as [33P]UTP incorporated into the RNA after 120 mins by scintillation counting
Set-up: species or system Bos taurus
Conditions: not given

Structure (SMILES) | IC50
O=C(O)/C=C/c1ccc(NC(=O)C2(NC(=O)c3ccc4c(c3)nc(-c3ccoc3)n4C3CCCCC3)CCC2)cc1 | > 250000 nM
O=C(O)/C=C/c1ccc(NC(=O)C2(NC(=O)c3ccc4c(c3)nc(-c3ccco3)n4C3CCCCC3)CCC2)cc1 | > 250000 nM
O=C(O)/C=C/c1ccc(NC(=O)C2(NC(=O)c3ccc4c(c3)nc(-c3ccsc3)n4C3CCCCC3)CCC2)cc1 | > 250000 nM
Cn1cccc1-c1nc2cc(C(=O)NC3(C(=O)Nc4ccc(/C=C/C(=O)O)cc4)CCC3)ccc2n1C1CCCCC1 | > 250000 nM
O=C(O)/C=C/c1ccc(NC(=O)C2(NC(=O)c3ccc4c(c3)nc(-c3ccccn3)n4C3CCCCC3)CCC2)cc1 | > 250000 nM
O=C(O)/C=C/c1ccc(NC(=O)C2(NC(=O)c3ccc4c(c3)nc(-c3ccccc3)n4C3CCCCC3)CCC2)cc1 | > 250000 nM
O=C(O)/C=C/c1ccc(NC(=O)C2(NC(=O)c3ccc4c(c3)nc(-c3ccoc3)n4C3CCCCC3)CCCC2)cc1 | > 250000 nM
O=C(O)/C=C/c1ccc(NC(=O)C2(NC(=O)c3ccc4c(c3)nc(-c3ccccn3)n4C3CCCCC3)CCCC2)cc1 | > 250000 nM
O=C(O)/C=C/c1ccc(NC(=O)C2(NC(=O)c3ccc4c(c3)nc(-c3cccs3)n4C3CCCCC3)CCC2)cc1 | > 250000 nM

System: not listed separately
Assay: Half life in rat liver microsomes at 10 uM
Format: ADME, Microsome
Conditions: not given
In short: (§1)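 Half-life was measured with compound at 10 µM in human or rat liver microsomes.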

Structure (SMILES) | half-life at 10 µM
O=C(O)/C=C/c1ccc(NC(=O)C2(NC(=O)c3ccc4c(c3)nc(-c3ccoc3)n4C3CCCCC3)CCCC2)cc1 | 54 min
O=C(O)/C=C/c1ccc(NC(=O)C2(NC(=O)c3ccc4c(c3)nc(-c3ccccn3)n4C3CCCCC3)CCCC2)cc1 | 17 min

Target: Cytochrome P450 3A4 (Homo sapiens, UniProt P08684)
Sequence (P08684 whole entry): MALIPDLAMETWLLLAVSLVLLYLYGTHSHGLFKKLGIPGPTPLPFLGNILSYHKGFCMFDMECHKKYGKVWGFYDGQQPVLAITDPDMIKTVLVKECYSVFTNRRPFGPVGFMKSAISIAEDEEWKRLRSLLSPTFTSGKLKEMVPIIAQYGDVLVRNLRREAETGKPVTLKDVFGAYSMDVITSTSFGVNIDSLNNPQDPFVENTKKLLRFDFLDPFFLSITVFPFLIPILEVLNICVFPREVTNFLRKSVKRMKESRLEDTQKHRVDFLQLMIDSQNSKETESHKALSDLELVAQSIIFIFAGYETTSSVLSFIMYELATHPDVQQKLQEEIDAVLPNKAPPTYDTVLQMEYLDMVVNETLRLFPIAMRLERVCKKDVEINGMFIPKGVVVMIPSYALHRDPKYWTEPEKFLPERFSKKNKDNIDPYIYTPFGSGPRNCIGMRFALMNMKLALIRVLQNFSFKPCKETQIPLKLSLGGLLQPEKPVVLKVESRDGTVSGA
Assay: Inhibition of CYP3A4
Format: ADME
Conditions: not given

IC50 | Structure (SMILES)
440 nM | O=C(N[C@@H](Cc1c[nH]c2ccc(O)cc12)c1cscn1)c1ccc2c(c1)nc(-c1ccoc1)n2C1CCCCC1

System: Liver microsomes
Assay: (§2) Half life in human liver microsomes at 10 uM
Format: ADME, Microsome
Conditions: microsomes, 10 µM
In short: as §1

t1/2 | Structure (SMILES)
26 min | O=C(N[C@@H](Cc1c[nH]c2ccc(O)cc12)c1cscn1)c1ccc2c(c1)nc(-c1ccoc1)n2C1CCCCC1

System: not listed separately
Assay: as §2
Format: ADME, Microsome
Conditions: liver microsomes
In short: as §1

Structure (SMILES) | half-life at 10 µM
O=C(O)/C=C/c1ccc(NC(=O)C2(NC(=O)c3ccc4c(c3)nc(-c3ccoc3)n4C3CCCCC3)CCCC2)cc1 | 77 min
O=C(O)/C=C/c1ccc(NC(=O)C2(NC(=O)c3ccc4c(c3)nc(-c3ccccn3)n4C3CCCCC3)CCCC2)cc1 | 67 min

System: not listed separately
Assay: Permeability across human Caco-2 cells
Format: ADME, cell-based
Conditions: read-out: permeability

Structure (SMILES) | Papp
O=C(O)/C=C/c1ccc(NC(=O)C2(NC(=O)c3ccc4c(c3)nc(-c3ccoc3)n4C3CCCCC3)CCCC2)cc1 | 3.9 ×10⁻⁶ cm/s
O=C(O)/C=C/c1ccc(NC(=O)C2(NC(=O)c3ccc4c(c3)nc(-c3ccccn3)n4C3CCCCC3)CCCC2)cc1 | 9.5 ×10⁻⁶ cm/s

System: not listed separately
Assay: Tmax in Sprague-Dawley rat plasma at 5 mg/kg, po
Format: ADME, organism-based
Set-up: dose 5 mg/kg, route oral
Conditions: not given
In short: (§3)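 Male Sprague-Dawley rats, fasted overnight, given 5 mg/kg by oral gavage in 0.5% methocel/0.3% Tween-80. Plasma was pooled from three animals at each time point over 0–8 h. Compound was quantified after liquid–liquid extraction by HPLC with UV detection.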

Structure (SMILES) | Tmax
O=C(O)/C=C/c1ccc(NC(=O)C2(NC(=O)c3ccc4c(c3)nc(-c3ccccn3)n4C3CCCCC3)CCCC2)cc1 | 30 min

System: not listed separately
Assay: Cmax in Sprague-Dawley rat plasma at 5 mg/kg, po
Format: ADME, organism-based
Set-up: dose 5 mg/kg, route oral
Conditions: not given
In short: as §3

Structure (SMILES) | Cmax
O=C(O)/C=C/c1ccc(NC(=O)C2(NC(=O)c3ccc4c(c3)nc(-c3ccccn3)n4C3CCCCC3)CCCC2)cc1 | 580 nM

Organism: Homo sapiens
Assay: Protein binding in human plasma by equilibrium dialysis method
Conditions: read-out: PPB (converted)

Structure (SMILES) | fraction unbound
O=C(O)/C=C/c1ccc(NC(=O)C2(NC(=O)c3ccc4c(c3)nc(-c3ccccn3)n4C3CCCCC3)CCCC2)cc1 | 0.124

Target: Cytochrome P450 2C9 (Homo sapiens, UniProt P11712)
Sequence (P11712 whole entry): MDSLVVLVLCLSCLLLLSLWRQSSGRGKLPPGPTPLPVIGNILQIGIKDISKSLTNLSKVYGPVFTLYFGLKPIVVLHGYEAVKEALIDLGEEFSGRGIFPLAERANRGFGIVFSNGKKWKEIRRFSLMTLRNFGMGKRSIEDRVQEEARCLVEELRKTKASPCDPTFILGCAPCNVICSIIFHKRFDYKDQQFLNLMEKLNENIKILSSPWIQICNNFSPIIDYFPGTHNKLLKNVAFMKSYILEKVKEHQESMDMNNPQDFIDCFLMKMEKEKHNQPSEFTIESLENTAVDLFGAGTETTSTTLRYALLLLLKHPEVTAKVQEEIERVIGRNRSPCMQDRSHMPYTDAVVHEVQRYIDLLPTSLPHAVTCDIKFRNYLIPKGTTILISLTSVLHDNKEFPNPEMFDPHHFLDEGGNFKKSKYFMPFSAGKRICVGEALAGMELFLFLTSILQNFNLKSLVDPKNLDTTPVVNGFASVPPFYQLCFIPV
Assay: Inhibition of CYP2C9
Format: ADME
Conditions: not given

Structure (SMILES) | IC50
O=C(O)/C=C/c1ccc(NC(=O)C2(NC(=O)c3ccc4c(c3)nc(-c3ccoc3)n4C3CCCCC3)CCCC2)cc1 | 11500 nM
O=C(O)/C=C/c1ccc(NC(=O)C2(NC(=O)c3ccc4c(c3)nc(-c3ccccn3)n4C3CCCCC3)CCCC2)cc1 | 4000 nM

System: not listed separately
Assay: Mean residence time in Sprague-Dawley rat plasma at 5 mg/kg, po
Format: ADME, organism-based
Set-up: dose 5 mg/kg, route oral
Conditions: not given
In short: as §3

Structure (SMILES) | MRT
O=C(O)/C=C/c1ccc(NC(=O)C2(NC(=O)c3ccc4c(c3)nc(-c3ccccn3)n4C3CCCCC3)CCCC2)cc1 | 44.4 min

System: Hepatitis C virus
Assay: Antiviral activity against HCV1b in human Huh7 cells assessed as reduction of viral RNA replication after 72 hrs by luciferase reporter assay
Format: functional, organism-based, Hepacivirus hominis
Conditions: genotype 1b, Huh-7, 72 h

Structure (SMILES) | EC50
O=C(O)/C=C/c1ccc(NC(=O)C2(NC(=O)c3ccc4c(c3)nc(-c3ccoc3)n4C3CCCCC3)CCC2)cc1 | 1100 nM
O=C(O)/C=C/c1ccc(NC(=O)C2(NC(=O)c3ccc4c(c3)nc(-c3ccco3)n4C3CCCCC3)CCC2)cc1 | 1200 nM
O=C(O)/C=C/c1ccc(NC(=O)C2(NC(=O)c3ccc4c(c3)nc(-c3ccsc3)n4C3CCCCC3)CCC2)cc1 | 1500 nM
Cn1cccc1-c1nc2cc(C(=O)N[C@@H](Cc3c[nH]c4ccc(O)cc34)c3cscn3)ccc2n1C1CCCCC1 | 2700 nM
Cn1cccc1-c1nc2cc(C(=O)NC3(C(=O)Nc4ccc(/C=C/C(=O)O)cc4)CCC3)ccc2n1C1CCCCC1 | 700 nM
O=C(O)/C=C/c1ccc(NC(=O)C2(NC(=O)c3ccc4c(c3)nc(-c3ccccn3)n4C3CCCCC3)CCC2)cc1 | 700 nM
O=C(O)/C=C/c1ccc(NC(=O)C2(NC(=O)c3ccc4c(c3)nc(-c3ccccc3)n4C3CCCCC3)CCC2)cc1 | 1200 nM
O=C(O)/C=C/c1ccc(NC(=O)C2(NC(=O)c3ccc4c(c3)nc(-c3ccoc3)n4C3CCCCC3)CCCC2)cc1 | 880 nM
O=C(O)/C=C/c1ccc(NC(=O)C2(NC(=O)c3ccc4c(c3)nc(-c3ccccn3)n4C3CCCCC3)CCCC2)cc1 | 580 nM
O=C(O)/C=C/c1ccc(NC(=O)C2(NC(=O)c3ccc4c(c3)nc(-c3cccs3)n4C3CCCCC3)CCC2)cc1 | 1200 nM
O=C(N[C@@H](Cc1c[nH]c2ccc(O)cc12)c1cscn1)c1ccc2c(c1)nc(-c1ccoc1)n2C1CCCCC1 | 3600 nM

System: not listed separately
Assay: Cytotoxicity against human HuH7 cells
Format: cell-based, Huh-7
Conditions: read-out: TC50 (the source's name)

Structure (SMILES) | CC50
O=C(O)/C=C/c1ccc(NC(=O)C2(NC(=O)c3ccc4c(c3)nc(-c3ccoc3)n4C3CCCCC3)CCC2)cc1 | > 10000 nM
O=C(O)/C=C/c1ccc(NC(=O)C2(NC(=O)c3ccc4c(c3)nc(-c3ccco3)n4C3CCCCC3)CCC2)cc1 | > 10000 nM
O=C(O)/C=C/c1ccc(NC(=O)C2(NC(=O)c3ccc4c(c3)nc(-c3ccsc3)n4C3CCCCC3)CCC2)cc1 | > 10000 nM
Cn1cccc1-c1nc2cc(C(=O)N[C@@H](Cc3c[nH]c4ccc(O)cc34)c3cscn3)ccc2n1C1CCCCC1 | > 10000 nM
Cn1cccc1-c1nc2cc(C(=O)NC3(C(=O)Nc4ccc(/C=C/C(=O)O)cc4)CCC3)ccc2n1C1CCCCC1 | > 10000 nM
O=C(O)/C=C/c1ccc(NC(=O)C2(NC(=O)c3ccc4c(c3)nc(-c3ccccn3)n4C3CCCCC3)CCC2)cc1 | > 10000 nM
O=C(O)/C=C/c1ccc(NC(=O)C2(NC(=O)c3ccc4c(c3)nc(-c3ccccc3)n4C3CCCCC3)CCC2)cc1 | > 10000 nM
O=C(O)/C=C/c1ccc(NC(=O)C2(NC(=O)c3ccc4c(c3)nc(-c3ccoc3)n4C3CCCCC3)CCCC2)cc1 | > 10000 nM
O=C(O)/C=C/c1ccc(NC(=O)C2(NC(=O)c3ccc4c(c3)nc(-c3ccccn3)n4C3CCCCC3)CCCC2)cc1 | > 10000 nM
O=C(O)/C=C/c1ccc(NC(=O)C2(NC(=O)c3ccc4c(c3)nc(-c3cccs3)n4C3CCCCC3)CCC2)cc1 | > 10000 nM
O=C(N[C@@H](Cc1c[nH]c2ccc(O)cc12)c1cscn1)c1ccc2c(c1)nc(-c1ccoc1)n2C1CCCCC1 | > 10000 nM

System: not listed separately
Assay: Solubility in phosphate buffer at pH 7.2 after 24 hrs by shake flask method
Format: physicochemical
Conditions: not given

Structure (SMILES) | solubility thermodynamic at 24 h
O=C(O)/C=C/c1ccc(NC(=O)C2(NC(=O)c3ccc4c(c3)nc(-c3ccoc3)n4C3CCCCC3)CCCC2)cc1 | 125 µg/mL (≈ 221 µM)
O=C(O)/C=C/c1ccc(NC(=O)C2(NC(=O)c3ccc4c(c3)nc(-c3ccccn3)n4C3CCCCC3)CCCC2)cc1 | 100 µg/mL (≈ 173 µM)
O=C(N[C@@H](Cc1c[nH]c2ccc(O)cc12)c1cscn1)c1ccc2c(c1)nc(-c1ccoc1)n2C1CCCCC1 | < 0.1 µg/mL

System: Hepatitis C virus
Assay: Inhibition of HCV 1b NS5Bdelta21 polymerase assessed as [3H]UTP incorporated into the biotinylated primer after 90 mins by scintillation counting
Format: functional, Hepatitis C virus subtype 1b
Conditions: not given

Structure (SMILES) | IC50
O=C(O)/C=C/c1ccc(NC(=O)C2(NC(=O)c3ccc4c(c3)nc(-c3ccoc3)n4C3CCCCC3)CCC2)cc1 | 50 nM
O=C(O)/C=C/c1ccc(NC(=O)C2(NC(=O)c3ccc4c(c3)nc(-c3ccco3)n4C3CCCCC3)CCC2)cc1 | 110 nM
O=C(O)/C=C/c1ccc(NC(=O)C2(NC(=O)c3ccc4c(c3)nc(-c3ccsc3)n4C3CCCCC3)CCC2)cc1 | 120 nM
Cn1cccc1-c1nc2cc(C(=O)N[C@@H](Cc3c[nH]c4ccc(O)cc34)c3cscn3)ccc2n1C1CCCCC1 | 730 nM
Cn1cccc1-c1nc2cc(C(=O)NC3(C(=O)Nc4ccc(/C=C/C(=O)O)cc4)CCC3)ccc2n1C1CCCCC1 | 90 nM
O=C(O)/C=C/c1ccc(NC(=O)C2(NC(=O)c3ccc4c(c3)nc(-c3ccccn3)n4C3CCCCC3)CCC2)cc1 | 100 nM
O=C(O)/C=C/c1ccc(NC(=O)C2(NC(=O)c3ccc4c(c3)nc(-c3ccccc3)n4C3CCCCC3)CCC2)cc1 | 200 nM
O=C(O)/C=C/c1ccc(NC(=O)C2(NC(=O)c3ccc4c(c3)nc(-c3cccs3)n4C3CCCCC3)CCC2)cc1 | 110 nM
O=C(N[C@@H](Cc1c[nH]c2ccc(O)cc12)c1cscn1)c1ccc2c(c1)nc(-c1ccoc1)n2C1CCCCC1 | 220 nM

Target: Cytochrome P450 2C19 (Homo sapiens, UniProt P33261)
Sequence (P33261 whole entry): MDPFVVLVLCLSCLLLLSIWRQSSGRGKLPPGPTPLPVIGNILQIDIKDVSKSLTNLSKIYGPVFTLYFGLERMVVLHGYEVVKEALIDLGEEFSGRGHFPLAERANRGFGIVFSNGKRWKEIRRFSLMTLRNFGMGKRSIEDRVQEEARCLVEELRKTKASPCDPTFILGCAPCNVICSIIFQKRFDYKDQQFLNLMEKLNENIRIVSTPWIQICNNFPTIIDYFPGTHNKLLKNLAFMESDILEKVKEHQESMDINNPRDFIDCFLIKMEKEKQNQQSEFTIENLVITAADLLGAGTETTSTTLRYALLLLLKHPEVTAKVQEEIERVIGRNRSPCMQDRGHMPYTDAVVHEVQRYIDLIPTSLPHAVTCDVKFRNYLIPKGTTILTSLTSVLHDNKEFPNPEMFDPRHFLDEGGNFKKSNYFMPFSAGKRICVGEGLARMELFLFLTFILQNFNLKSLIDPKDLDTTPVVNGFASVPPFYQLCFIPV
Assay: Inhibition of CYP2C19
Format: ADME
Conditions: not given

Structure (SMILES) | IC50
O=C(O)/C=C/c1ccc(NC(=O)C2(NC(=O)c3ccc4c(c3)nc(-c3ccoc3)n4C3CCCCC3)CCCC2)cc1 | 7700 nM
O=C(O)/C=C/c1ccc(NC(=O)C2(NC(=O)c3ccc4c(c3)nc(-c3ccccn3)n4C3CCCCC3)CCCC2)cc1 | 7400 nM

System: not listed separately
Assay: AUC in Sprague-Dawley rat plasma at 5 mg/kg, po
Format: ADME, organism-based
Set-up: dose 5 mg/kg, route oral
Conditions: not given
In short: as §3

Structure (SMILES) | AUC
O=C(O)/C=C/c1ccc(NC(=O)C2(NC(=O)c3ccc4c(c3)nc(-c3ccccn3)n4C3CCCCC3)CCCC2)cc1 | 0.51 µM·h
